In ChEMBL document CHEMBL1671821, “Syntheses of 2-amino and 2-halothiazole derivatives as high-affinity metabotropic glutamate receptor subtype 5 ligands and potential radioligands for in vivo imaging” (J Med Chem, 2011):

What was measured:
[1] = biological target: Metabotropic glutamate receptor 5 (Rattus norvegicus, UniProt P31424); experiment: Displacement of [3H]MPEP from mGluR5 in rat brain; assay type: tissue-based
How it was run: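 Competition binding on rat brain homogenate mGlu5 against [3H]MPEP at 1.0 nM. Run by the NIMH Psychoactive Drug Screening Program. Ki derived from triplicate determinations, n = 6 for some ligands. Values cited from earlier work were not measured here.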

[2] = biological target: 5-hydroxytryptamine receptor 7 (Homo sapiens, UniProt P34969); experiment: Binding affinity to 5HT7 receptor
[3] = biological target: Muscarinic acetylcholine receptor M3 (Homo sapiens, UniProt P20309); experiment: Binding affinity to muscarinic M3 receptor
[4] = biological target: Sodium-dependent noradrenaline transporter (Homo sapiens, UniProt P23975); experiment: Binding affinity to NET
[5] = biological target: Muscarinic acetylcholine receptor M4 (Homo sapiens, UniProt P08173); experiment: Binding affinity to muscarinic M4 receptor
[6] = biological target: Metabotropic glutamate receptor 8 (Homo sapiens, UniProt O00222); experiment: Binding affinity to mGluR8 receptor
[7] = biological target: 5-hydroxytryptamine receptor 1A (Homo sapiens, UniProt P08908); experiment: Binding affinity to 5HT1A receptor
[8] = biological target: Beta-1 adrenergic receptor (Homo sapiens, UniProt P08588); experiment: Binding affinity to adrenergic beta1 receptor
Histamine H3 receptor = Histamine H3 receptor (Homo sapiens, UniProt Q9Y5N1); experiment: Binding affinity to histamine H3 receptor
Histamine H3 receptor, sequence (Q9Y5N1 whole entry): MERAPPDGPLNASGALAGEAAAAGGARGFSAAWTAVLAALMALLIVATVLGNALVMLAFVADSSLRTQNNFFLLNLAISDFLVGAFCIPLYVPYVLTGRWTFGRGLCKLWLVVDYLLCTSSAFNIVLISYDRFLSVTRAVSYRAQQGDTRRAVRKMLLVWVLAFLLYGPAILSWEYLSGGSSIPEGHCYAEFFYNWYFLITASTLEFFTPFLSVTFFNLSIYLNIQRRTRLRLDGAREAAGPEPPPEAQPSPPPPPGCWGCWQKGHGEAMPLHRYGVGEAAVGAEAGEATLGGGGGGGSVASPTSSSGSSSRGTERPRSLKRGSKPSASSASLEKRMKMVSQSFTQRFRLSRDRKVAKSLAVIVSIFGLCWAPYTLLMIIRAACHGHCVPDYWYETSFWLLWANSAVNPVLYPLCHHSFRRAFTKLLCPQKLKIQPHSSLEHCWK

[9] = biological target: 5-hydroxytryptamine receptor 2C (Homo sapiens, UniProt P28335); experiment: Binding affinity to 5HT2C receptor
[10] = biological target: Alpha-2B adrenergic receptor (Homo sapiens, UniProt P18089); experiment: Binding affinity to adrenergic alpha2B receptor
[11] = biological target: Metabotropic glutamate receptor 1 (Homo sapiens, UniProt Q13255); experiment: Binding affinity to mGluR1 receptor
D(1A) dopamine receptor = D(1A) dopamine receptor (Homo sapiens, UniProt P21728); experiment: Binding affinity to dopamine D1 receptor
Mu-type opioid receptor = Mu-type opioid receptor (Homo sapiens, UniProt P35372); experiment: Binding affinity to MOR
[12] = biological target: 5-hydroxytryptamine receptor 5A (Homo sapiens, UniProt P47898); experiment: Binding affinity to 5HT5A receptor
[13] = biological target: Sodium-dependent dopamine transporter (Homo sapiens, UniProt Q01959); experiment: Binding affinity to DAT
[14] = Binding affinity to sigma 2 receptor
[15] = biological target: Alpha-2A adrenergic receptor (Homo sapiens, UniProt P08913); experiment: Binding affinity to adrenergic alpha2A receptor
[16] = biological target: 5-hydroxytryptamine receptor 2B (Homo sapiens, UniProt P41595); experiment: Binding affinity to 5HT2B receptor
[17] = biological target: 5-hydroxytryptamine receptor 6 (Homo sapiens, UniProt P50406); experiment: Binding affinity to 5HT6 receptor
[18] = biological target: Kappa-type opioid receptor (Homo sapiens, UniProt P41145); experiment: Binding affinity to KOR
[19] = biological target: Sodium-dependent serotonin transporter (Homo sapiens, UniProt P31645); experiment: Binding affinity to SERT receptor
Histamine H2 receptor = Histamine H2 receptor (Homo sapiens, UniProt P25021); experiment: Binding affinity to histamine H2 receptor
[20] = biological target: Delta-type opioid receptor (Homo sapiens, UniProt P41143); experiment: Binding affinity to DOR
[21] = biological target: Alpha-1A adrenergic receptor (Homo sapiens, UniProt P35348); experiment: Binding affinity to adrenergic alpha1A receptor
Alpha-1A adrenergic receptor, sequence (P35348 whole entry): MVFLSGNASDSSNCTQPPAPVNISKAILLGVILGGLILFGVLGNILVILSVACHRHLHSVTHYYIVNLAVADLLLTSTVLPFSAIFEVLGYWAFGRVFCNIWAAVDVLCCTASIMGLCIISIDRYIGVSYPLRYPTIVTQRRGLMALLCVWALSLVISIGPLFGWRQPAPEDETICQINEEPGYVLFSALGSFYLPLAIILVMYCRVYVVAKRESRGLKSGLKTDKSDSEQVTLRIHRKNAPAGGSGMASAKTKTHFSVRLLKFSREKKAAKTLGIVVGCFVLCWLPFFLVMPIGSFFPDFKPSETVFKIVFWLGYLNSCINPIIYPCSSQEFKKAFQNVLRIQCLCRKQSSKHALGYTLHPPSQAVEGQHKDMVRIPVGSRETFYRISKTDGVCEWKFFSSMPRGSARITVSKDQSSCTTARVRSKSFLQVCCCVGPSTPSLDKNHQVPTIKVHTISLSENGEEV

[22] = biological target: Beta-3 adrenergic receptor (Homo sapiens, UniProt P13945); experiment: Binding affinity to adrenergic beta3 receptor
[23] = biological target: Metabotropic glutamate receptor 2 (Homo sapiens, UniProt Q14416); experiment: Binding affinity to mGluR2 receptor
Metabotropic glutamate receptor 2, sequence (Q14416 whole entry): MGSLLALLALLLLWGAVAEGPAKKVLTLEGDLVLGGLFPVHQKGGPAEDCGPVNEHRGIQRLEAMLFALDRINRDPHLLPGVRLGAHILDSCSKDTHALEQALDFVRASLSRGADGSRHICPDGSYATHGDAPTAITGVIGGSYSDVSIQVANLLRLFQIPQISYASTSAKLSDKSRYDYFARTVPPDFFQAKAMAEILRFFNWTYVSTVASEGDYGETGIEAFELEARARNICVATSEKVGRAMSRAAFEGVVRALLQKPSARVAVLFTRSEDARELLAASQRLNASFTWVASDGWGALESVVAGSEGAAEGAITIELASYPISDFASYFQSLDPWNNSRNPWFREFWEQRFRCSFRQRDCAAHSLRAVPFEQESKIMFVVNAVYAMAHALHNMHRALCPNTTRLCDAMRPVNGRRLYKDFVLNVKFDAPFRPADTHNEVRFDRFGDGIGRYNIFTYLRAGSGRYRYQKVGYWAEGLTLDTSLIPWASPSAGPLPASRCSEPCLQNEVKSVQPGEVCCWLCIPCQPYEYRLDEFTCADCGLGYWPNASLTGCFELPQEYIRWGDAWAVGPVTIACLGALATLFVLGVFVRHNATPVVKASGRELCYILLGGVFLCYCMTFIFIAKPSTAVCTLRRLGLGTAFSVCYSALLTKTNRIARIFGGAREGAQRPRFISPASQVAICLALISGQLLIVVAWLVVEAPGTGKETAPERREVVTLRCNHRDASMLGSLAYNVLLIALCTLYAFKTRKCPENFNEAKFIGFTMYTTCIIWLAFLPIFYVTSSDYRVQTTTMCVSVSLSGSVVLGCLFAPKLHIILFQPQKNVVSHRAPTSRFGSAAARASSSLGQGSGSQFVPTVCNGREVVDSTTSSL

D(1B) dopamine receptor = D(1B) dopamine receptor (Homo sapiens, UniProt P21918); experiment: Binding affinity to dopamine D5 receptor
D(2) dopamine receptor = D(2) dopamine receptor (Homo sapiens, UniProt P14416); experiment: Binding affinity to dopamine D2 receptor
Histamine H4 receptor = Histamine H4 receptor (Homo sapiens, UniProt Q9H3N8); experiment: Binding affinity to histamine H4 receptor
Histamine H4 receptor, sequence (Q9H3N8 whole entry): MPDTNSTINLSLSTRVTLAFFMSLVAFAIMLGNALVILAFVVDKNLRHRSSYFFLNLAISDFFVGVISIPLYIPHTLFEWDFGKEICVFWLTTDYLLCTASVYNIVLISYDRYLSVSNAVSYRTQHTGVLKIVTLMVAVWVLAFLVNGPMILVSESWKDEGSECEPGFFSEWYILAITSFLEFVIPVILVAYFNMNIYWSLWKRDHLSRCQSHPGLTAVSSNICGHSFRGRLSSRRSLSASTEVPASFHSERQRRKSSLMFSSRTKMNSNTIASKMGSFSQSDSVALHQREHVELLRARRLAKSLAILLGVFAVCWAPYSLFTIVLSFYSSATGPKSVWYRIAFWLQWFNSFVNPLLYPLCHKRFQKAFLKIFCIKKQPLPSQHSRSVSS

[24] = Binding affinity to benzodiazepine receptor in rat brain; assay type: tissue-based
[25] = Binding affinity to GABAA receptor
D(4) dopamine receptor = D(4) dopamine receptor (Homo sapiens, UniProt P21917); experiment: Binding affinity to dopamine D4 receptor
[26] = biological target: 5-hydroxytryptamine receptor 1B (Homo sapiens, UniProt P28222); experiment: Binding affinity to 5HT1B receptor
[27] = biological target: Sigma non-opioid intracellular receptor 1 (Homo sapiens, UniProt Q99720); experiment: Binding affinity to sigma 1 receptor
Sigma non-opioid intracellular receptor 1, sequence (Q99720 whole entry): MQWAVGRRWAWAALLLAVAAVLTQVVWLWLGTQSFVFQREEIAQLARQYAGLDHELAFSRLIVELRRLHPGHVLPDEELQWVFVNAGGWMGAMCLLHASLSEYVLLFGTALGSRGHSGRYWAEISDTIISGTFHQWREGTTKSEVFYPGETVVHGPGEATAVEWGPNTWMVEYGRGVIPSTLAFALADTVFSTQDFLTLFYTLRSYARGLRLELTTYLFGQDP

[28] = biological target: Muscarinic acetylcholine receptor M5 (Homo sapiens, UniProt P08912); experiment: Binding affinity to muscarinic M5 receptor
[29] = biological target: 5-hydroxytryptamine receptor 2A (Homo sapiens, UniProt P28223); experiment: Binding affinity to 5HT2A receptor
[30] = biological target: Metabotropic glutamate receptor 4 (Homo sapiens, UniProt Q14833); experiment: Binding affinity to mGluR4 receptor
Metabotropic glutamate receptor 4, sequence (Q14833 whole entry): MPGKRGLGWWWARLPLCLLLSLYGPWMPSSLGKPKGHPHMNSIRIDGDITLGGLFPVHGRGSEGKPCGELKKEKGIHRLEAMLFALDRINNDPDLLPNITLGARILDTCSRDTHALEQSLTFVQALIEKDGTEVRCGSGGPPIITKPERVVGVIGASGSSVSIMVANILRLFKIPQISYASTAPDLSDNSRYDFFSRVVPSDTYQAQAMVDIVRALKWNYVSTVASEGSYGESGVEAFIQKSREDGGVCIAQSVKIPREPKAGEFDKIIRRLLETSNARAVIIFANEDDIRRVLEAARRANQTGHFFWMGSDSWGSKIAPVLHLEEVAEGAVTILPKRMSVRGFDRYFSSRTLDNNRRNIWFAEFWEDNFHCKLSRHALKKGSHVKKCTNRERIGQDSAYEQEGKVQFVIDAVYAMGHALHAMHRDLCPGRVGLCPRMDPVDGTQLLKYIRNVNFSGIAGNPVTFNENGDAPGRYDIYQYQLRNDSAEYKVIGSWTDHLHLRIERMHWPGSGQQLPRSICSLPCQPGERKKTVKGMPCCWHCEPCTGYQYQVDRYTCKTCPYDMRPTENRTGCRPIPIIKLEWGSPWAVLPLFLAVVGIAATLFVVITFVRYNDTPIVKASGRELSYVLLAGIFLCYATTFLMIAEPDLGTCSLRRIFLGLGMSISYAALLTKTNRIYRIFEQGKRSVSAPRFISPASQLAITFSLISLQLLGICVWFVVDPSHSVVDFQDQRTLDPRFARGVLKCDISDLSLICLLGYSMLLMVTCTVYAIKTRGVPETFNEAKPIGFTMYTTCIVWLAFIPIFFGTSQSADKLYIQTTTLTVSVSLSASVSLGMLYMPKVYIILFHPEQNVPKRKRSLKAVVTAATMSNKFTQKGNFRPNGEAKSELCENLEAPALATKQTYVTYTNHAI

[31] = biological target: Muscarinic acetylcholine receptor M2 (Homo sapiens, UniProt P08172); experiment: Binding affinity to muscarinic M2 receptor
Histamine H1 receptor = Histamine H1 receptor (Homo sapiens, UniProt P35367); experiment: Binding affinity to histamine H1 receptor
[32] = biological target: 5-hydroxytryptamine receptor 3A (Homo sapiens, UniProt P46098); experiment: Binding affinity to 5HT3 receptor
D(3) dopamine receptor = D(3) dopamine receptor (Homo sapiens, UniProt P35462); experiment: Binding affinity to dopamine D3 receptor
[33] = biological target: Alpha-2C adrenergic receptor (Homo sapiens, UniProt P18825); experiment: Binding affinity to adrenergic Alpha-2C receptor
[34] = biological target: Alpha-1B adrenergic receptor (Homo sapiens, UniProt P35368); experiment: Binding affinity to adrenergic Alpha-1B receptor
[35] = Binding affinity to NMDA receptor PCP binding site
[36] = biological target: Alpha-1D adrenergic receptor (Homo sapiens, UniProt P25100); experiment: Binding affinity to adrenergic Alpha-1D receptor
[37] = biological target: 5-hydroxytryptamine receptor 1D (Homo sapiens, UniProt P28221); experiment: Binding affinity to 5HT1D receptor
[38] = biological target: 5-hydroxytryptamine receptor 1E (Homo sapiens, UniProt P28566); experiment: Binding affinity to 5HT1E receptor
[39] = biological target: Metabotropic glutamate receptor 6 (Homo sapiens, UniProt O15303); experiment: Binding affinity to mGluR6 receptor
[40] = biological target: Beta-2 adrenergic receptor (Homo sapiens, UniProt P07550); experiment: Binding affinity to adrenergic beta2 receptor
[41] = biological target: Muscarinic acetylcholine receptor M1 (Homo sapiens, UniProt P11229); experiment: Binding affinity to muscarinic M1 receptor
Muscarinic acetylcholine receptor M1, sequence (P11229 whole entry): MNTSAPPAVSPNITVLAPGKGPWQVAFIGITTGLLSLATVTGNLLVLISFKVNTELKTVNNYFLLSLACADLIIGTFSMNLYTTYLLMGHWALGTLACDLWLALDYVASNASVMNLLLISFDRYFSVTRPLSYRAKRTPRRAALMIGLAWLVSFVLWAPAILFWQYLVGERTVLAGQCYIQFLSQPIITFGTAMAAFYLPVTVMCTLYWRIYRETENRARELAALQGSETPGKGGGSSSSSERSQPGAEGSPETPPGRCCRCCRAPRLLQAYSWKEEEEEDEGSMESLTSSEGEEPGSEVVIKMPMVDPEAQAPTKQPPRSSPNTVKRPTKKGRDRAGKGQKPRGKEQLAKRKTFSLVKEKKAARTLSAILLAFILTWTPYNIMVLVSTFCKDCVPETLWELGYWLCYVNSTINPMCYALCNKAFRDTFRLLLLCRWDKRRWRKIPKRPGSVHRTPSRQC

Metabotropic glutamate receptor 5, sequence (P31424 whole entry): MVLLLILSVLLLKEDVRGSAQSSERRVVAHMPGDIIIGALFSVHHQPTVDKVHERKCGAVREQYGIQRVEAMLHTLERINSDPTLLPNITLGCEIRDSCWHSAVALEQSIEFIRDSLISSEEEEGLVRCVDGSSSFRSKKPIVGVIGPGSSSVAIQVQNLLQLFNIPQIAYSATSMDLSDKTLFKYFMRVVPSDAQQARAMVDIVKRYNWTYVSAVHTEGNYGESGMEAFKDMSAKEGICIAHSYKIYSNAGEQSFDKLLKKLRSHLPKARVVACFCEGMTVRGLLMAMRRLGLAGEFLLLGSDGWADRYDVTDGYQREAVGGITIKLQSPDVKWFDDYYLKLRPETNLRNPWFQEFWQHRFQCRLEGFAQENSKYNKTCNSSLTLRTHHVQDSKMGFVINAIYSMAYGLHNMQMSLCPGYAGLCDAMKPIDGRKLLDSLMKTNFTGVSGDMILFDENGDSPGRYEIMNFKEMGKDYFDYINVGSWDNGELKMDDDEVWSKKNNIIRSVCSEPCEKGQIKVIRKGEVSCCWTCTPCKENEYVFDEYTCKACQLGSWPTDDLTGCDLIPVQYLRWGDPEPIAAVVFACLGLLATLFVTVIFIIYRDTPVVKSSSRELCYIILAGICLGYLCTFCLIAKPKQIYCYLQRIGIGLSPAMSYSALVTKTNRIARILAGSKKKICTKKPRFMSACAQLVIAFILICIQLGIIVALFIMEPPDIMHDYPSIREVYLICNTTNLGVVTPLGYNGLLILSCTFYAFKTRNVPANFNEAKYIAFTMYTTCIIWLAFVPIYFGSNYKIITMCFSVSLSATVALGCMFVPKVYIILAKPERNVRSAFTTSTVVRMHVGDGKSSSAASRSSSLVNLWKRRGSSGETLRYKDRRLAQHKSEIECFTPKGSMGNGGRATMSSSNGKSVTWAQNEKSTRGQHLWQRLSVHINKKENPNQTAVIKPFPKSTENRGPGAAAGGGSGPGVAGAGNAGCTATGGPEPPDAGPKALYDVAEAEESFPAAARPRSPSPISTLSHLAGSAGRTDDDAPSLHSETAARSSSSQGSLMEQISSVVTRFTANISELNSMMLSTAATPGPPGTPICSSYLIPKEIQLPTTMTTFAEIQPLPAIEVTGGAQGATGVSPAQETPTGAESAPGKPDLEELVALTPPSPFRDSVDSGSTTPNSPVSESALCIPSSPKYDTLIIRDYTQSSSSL

Q: Which Ki [1] does the source give for `Fc1nc(C#Cc2ccccc2)cs1` here?
A: The Ki was 122 nM.

Q: For `N#Cc1cccc(C#Cc2csc(F)n2)c1`, which Ki [1] is on record?
A: The Ki was 1.6 nM.

Q: For `N#Cc1cccc(C#Cc2csc(Br)n2)c1`, which Ki [1] is on record?
A: Its Ki is 3.7 nM.

Q: For `N#CCc1cccc(C#Cc2csc(N)n2)c1`, which Ki [1] is on record?
A: Its Ki is 5.9 nM.

Q: Which Ki [1] does the source give for `N#Cc1cccc(C#Cc2csc(I)n2)c1` here?
A: The Ki was 4.2 nM.

Q: For `COc1cccc(C#Cc2csc(Br)n2)c1`, which Ki [1] is on record?
A: The Ki was 22.3 nM.

Q: With `N#CCc1cccc(C#Cc2csc(I)n2)c1` as the compound, how does the Ki [1] read?
A: The Ki was 23.3 nM.

Q: Which Ki [1] does the source give for `N#Cc1cc(F)cc(C#Cc2csc(CF)n2)c1` here?
A: Its Ki is 0.036 nM.

Q: For `COc1cccc(C#Cc2csc(I)n2)c1`, which Ki [1] is on record?
A: The Ki was 133 nM.

Q: Which Ki [1] does the source give for `N#Cc1cccc(C#Cc2csc(Cl)n2)c1` here?
A: Its Ki is 0.27 nM.

Q: For `N#Cc1cccc(C#Cc2csc(N)n2)c1`, which Ki [1] is on record?
A: Its Ki is 0.9 nM.

Q: For `Cc1nc(C#Cc2cc(F)cc(C#N)c2)cs1`, which Ki [1] is on record?
A: Its Ki is 0.08 nM.

Q: For `N#Cc1cc(F)cc(C#Cc2csc(Br)n2)c1`, which Ki [1] is on record?
A: The Ki was 0.95 nM.

Q: For `COc1cccc(C#Cc2csc(N)n2)c1`, which Ki [1] is on record?
A: Its Ki is 18.6 nM.

Q: Which Ki [1] does the source give for `N#CCc1cccc(C#Cc2csc(Cl)n2)c1` here?
A: The Ki was 3.1 nM.

Q: For `N#Cc1cc(F)cc(C#Cc2csc(N)n2)c1`, which Ki [1] is on record?
A: Its Ki is 0.25 nM.

Q: With `N#CCc1cccc(C#Cc2csc(F)n2)c1` as the compound, how does the Ki [1] read?
A: Its Ki is 3.9 nM.

Q: For `COc1cccc(C#Cc2csc(F)n2)c1`, which Ki [1] is on record?
A: The Ki was 22.7 nM.

Q: Which Ki [1] does the source give for `COc1cccc(C#Cc2csc(Cl)n2)c1` here?
A: Its Ki is 8.1 nM.

Q: Which Ki [2] does the source give for `N#Cc1cc(F)cc(C#Cc2csc(F)n2)c1` here?
A: Its Ki is > 10 µM.

Q: And the Ki [3]?
A: The Ki was > 10 µM.

Q: What about the Ki [4] of the same compound?
A: Its Ki is > 10 µM.

Q: And the Ki [5]?
A: Its Ki is > 10 µM.

Q: And the Ki [6]?
A: Its Ki is > 10 µM.

Q: What about the Ki [7] of the same compound?
A: The Ki was > 10 µM.

Q: What about the Ki [8] of the same compound?
A: The Ki was > 10 µM.

Q: What about the Ki (Histamine H3 receptor) of the same compound?
A: Its Ki is > 10 µM.

Q: And the Ki [9]?
A: The Ki was > 10 µM.

Q: What about the Ki [10] of the same compound?
A: The Ki was > 10 µM.

Q: And the Ki [11]?
A: The Ki was > 10 µM.

Q: What about the Ki (D(1A) dopamine receptor) of the same compound?
A: The Ki was > 10 µM.

Q: And the Ki [1]?
A: The Ki was 0.28 nM.

Q: And the Ki (Mu-type opioid receptor)?
A: The Ki was > 10 µM.

Q: What about the Ki [12] of the same compound?
A: Its Ki is > 10 µM.

Q: And the Ki [13]?
A: Its Ki is > 10 µM.

Q: What about the Ki [14] of the same compound?
A: The Ki was > 10 µM.

Q: What about the Ki [15] of the same compound?
A: Its Ki is > 10 µM.

Q: What about the Ki [16] of the same compound?
A: Its Ki is > 10 µM.

Q: What about the Ki [17] of the same compound?
A: Its Ki is > 10 µM.

Q: What about the Ki [18] of the same compound?
A: Its Ki is > 10 µM.

Q: What about the Ki [19] of the same compound?
A: Its Ki is > 10 µM.

Q: What about the Ki (Histamine H2 receptor) of the same compound?
A: The Ki was > 10 µM.

Q: What about the Ki [20] of the same compound?
A: Its Ki is > 10 µM.

Q: What about the Ki [21] of the same compound?
A: Its Ki is > 10 µM.

Q: What about the Ki [22] of the same compound?
A: The Ki was > 10 µM.

Q: And the Ki [23]?
A: The Ki was > 10 µM.

Q: What about the Ki (D(1B) dopamine receptor) of the same compound?
A: The Ki was > 10 µM.

Q: And the Ki (D(2) dopamine receptor)?
A: The Ki was > 10 µM.

Q: And the Ki (Histamine H4 receptor)?
A: The Ki was > 10 µM.

Q: What about the Ki [24] of the same compound?
A: The Ki was > 10 µM.

Q: And the Ki [25]?
A: The Ki was > 10 µM.

Q: What about the Ki (D(4) dopamine receptor) of the same compound?
A: Its Ki is > 10 µM.

Q: What about the Ki [26] of the same compound?
A: The Ki was > 10 µM.

Q: And the Ki [27]?
A: Its Ki is > 10 µM.

Q: And the Ki [28]?
A: The Ki was > 10 µM.

Q: What about the Ki [29] of the same compound?
A: Its Ki is > 10 µM.

Q: What about the Ki [30] of the same compound?
A: The Ki was > 10 µM.

Q: What about the Ki [31] of the same compound?
A: The Ki was > 10 µM.

Q: What about the Ki (Histamine H1 receptor) of the same compound?
A: Its Ki is > 10 µM.

Q: What about the Ki [32] of the same compound?
A: The Ki was > 10 µM.

Q: And the Ki (D(3) dopamine receptor)?
A: The Ki was > 10 µM.

Q: What about the Ki [33] of the same compound?
A: The Ki was > 10 µM.

Q: And the Ki [34]?
A: Its Ki is > 10 µM.

Q: What about the Ki [35] of the same compound?
A: Its Ki is > 10 µM.

Q: What about the Ki [36] of the same compound?
A: Its Ki is > 10 µM.

Q: And the Ki [37]?
A: The Ki was > 10 µM.

Q: And the Ki [38]?
A: Its Ki is > 10 µM.

Q: And the Ki [39]?
A: Its Ki is > 10 µM.

Q: What about the Ki [40] of the same compound?
A: Its Ki is > 10 µM.

Q: And the Ki [41]?
A: Its Ki is > 10 µM.

Q: With `N#Cc1cc(F)cc(C#Cc2csc(I)n2)c1` as the compound, how does the Ki [1] read?
A: Its Ki is 1.3 nM.

Q: Which Ki [1] does the source give for `N#CCc1cccc(C#Cc2csc(Br)n2)c1` here?
A: The Ki was 3.3 nM.

Q: With `N#Cc1cc(F)cc(C#Cc2csc(Cl)n2)c1` as the compound, how does the Ki [1] read?
A: Its Ki is 0.4 nM.
